High-throughput results: PubChem, several laboratories
L major viab: Leishmania major promastigote growth inhibition. Leishmania major promastigotes, resazurin fluorescence viability. inhibition, % at 10 µM. actives 9% (n = 200,000); in the data active = inhibition above about 50%;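 also: promastigotes grown with compound for 44 hours at 28 °C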
Diaph inh CS: diaphorase inhibition or chemical oxidation counter-screen; inhibition, % at 20 µM; AID 1217; diaphorase resazurin-to-resorufin fluorescence, NADH, 16 min; bacterial (C. kluyveri) enzyme, not human; actives 0.69% (n = 190,000);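 active = primary screen inhibition at 20 µM above a set limit, cut at about 50% in these data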
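Assay system: diaphorase enzyme from Clostridium kluyveri. Quantity: enzyme working solution with 0.14 U/mL diaphorase. Schedule: reaction incubation of 16 min at room temperature. Technique: resorufin fluorescence, excitation 544 nm, emission 590 nm. Controls: No-NADH positive control and DMSO neutral control.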
Cl transport mod: KCC2 (human) Cl- transport modulation. Q9H2X9. B-score of Tl+ flux slope (higher = more flux/activation; lower = inhibition) at 10 µM. actives 2.2% (n = 190,000). AID 1456. KCC2 cells, thallium flux FluoZin-2 fluorescence;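 active = thallium flux slope and its plate-corrected score both differing from the plate sample mean at a set confidence after two filtering rounds, in either direction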;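 also: slope of fluorescence scaled to starting intensity during 10 to 20 s after thallium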
ROMK mod: modulates human ROMK potassium channel activity | B-score at 10 µM | Tet-inducible ROMK, thallium flux fluorescence; actives lie on both sides | AID 1918 | P48048 | actives 2% (n = 130,000);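 active = signal ratio slope over the read window, or its plate-corrected B-score, at least 3 SD from the plate mean, either direction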;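 also: B-score of the F/F0 ratio slope over 7 to 12 s after thallium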
Target sequence (P48048 whole entry, looked up): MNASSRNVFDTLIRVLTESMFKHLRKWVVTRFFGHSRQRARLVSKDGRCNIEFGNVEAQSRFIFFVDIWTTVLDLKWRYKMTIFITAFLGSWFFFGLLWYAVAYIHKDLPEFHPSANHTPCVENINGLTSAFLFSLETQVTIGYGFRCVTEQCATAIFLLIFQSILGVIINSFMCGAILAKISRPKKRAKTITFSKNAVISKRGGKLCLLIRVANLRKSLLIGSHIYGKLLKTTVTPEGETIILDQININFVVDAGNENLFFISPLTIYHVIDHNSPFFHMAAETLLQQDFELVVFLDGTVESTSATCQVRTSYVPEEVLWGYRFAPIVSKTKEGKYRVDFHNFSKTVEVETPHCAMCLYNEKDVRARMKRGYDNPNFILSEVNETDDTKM
WT yeast gro inh: growth inhibition of WT yeast, mitochondrial fusion screen. mitochondrial fusion phenotypic screen, WT strain. inhibition, % at 10 µM. actives 2.1% (n = 190,000). AID 1362; in the data active = inhibition above about 58%; tested in S. cerevisiae
Diaph act CS: counter-screen for diaphorase-based assays: diaphorase activators and chemical reducers. Diaphorase/resazurin coupled assay, resorufin fluorescence, 16 min; active compounds read high; 1 = vehicle wells, 0 = NADH-free wells. activation factor at 20 µM. actives 0.005% (n = 190,000). AID 1229;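 active = diaphorase activity raised at least twofold by the compound at 20 µM; inactive = activation factor below 2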
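Material: purified diaphorase enzyme from Clostridium kluyveri; Also added: 0.114 mM NADH and 0.1 mM resazurin, final amounts; Doses: single compound dose of 20 µM, 1% DMSO final; Times: 16 min enzyme reaction, ambient temperature; Detection: resorufin fluorescence, excitation 544 nm, emission 590 nm; Measure: increased resorufin signal from activators or reducing compounds.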
A number is an active result; i = inactive; nt = not tested or not shown. An excerpt weighted towards active compounds, which were near 12% of everything screened.

SMILES	L major viab	Diaph inh CS	Cl transport mod	ROMK mod	WT yeast gro inh	Diaph act CS
COc1cc(/C=N/O)cc(Br)c1OCc1ccc(Cl)cc1	i	i	i	i	i	i
Cc1nnc(SCC(=O)c2ccc(Cl)cc2)s1	i	i	i	nt	i	i
COc1ccccc1NS(=O)(=O)c1cccc(C(=O)OCC(=O)Nc2cc(C)on2)c1	i	i	i	nt	i	i
c1ccc(CCn2nnnc2C(c2cccnc2)N2CCN(c3nc4ccccc4s3)CC2)cc1 (configuration not stated)	100.4	i	i	i	i	i
COc1ccc(-c2nn(-c3ccccc3)cc2/C=C/C(=O)OCC(=O)Nc2ccc(C#N)cc2)cc1	92.2	i	i	nt	i	i
CCOC(=O)c1sc(=S)n(-c2ccccc2)c1N(C(C)=O)C(C)=O	i	i	i	nt	i	i
CCN(CC)S(=O)(=O)c1ccc(OC)c(NC(=O)CSc2cc(Cl)ccc2Cl)c1	98	i	i	i	i	i
Cn1c(=O)c2c(nc(CN3CCc4ccccc4C3)n2Cc2ccccc2F)n(C)c1=O	61.2	i	nt	i	i	i
O=C(O)C1CCN(C(=O)Cc2ccccc2)CC1	i	i	i	i	i	i
Cc1ccc(C(=O)N/C(=C\c2ccccc2)C(=O)OCc2ccccc2)cc1	i	i	i	nt	i	i
CCOC(=O)c1sc(NC(=O)CSc2n[nH]c(-c3ccc(Cl)cc3Cl)n2)c(C#N)c1C	i	i	nt	nt	58	i
CCOC(=O)c1sc2ncn(/N=C/c3ccc(O)cc3)c(=O)c2c1C	94.2	i	i	i	i	i
Cc1nn(-c2ccccn2)c2nc(-c3cccs3)cc(C(=O)NCc3ccco3)c12	53	i	i	i	i	i
CS(=O)c1nc(-c2ccc(Br)cc2)cc(-c2ccccc2)c1C#N (configuration not stated)	100	i	i	nt	i	i
Cc1ccc(Nc2cc(C)nn2-c2nc(C)cc(=O)[nH]2)cc1	100	i	nt	i	i	i
Oc1ccc(/C=N/Nc2nc(N3CCCCCC3)nc(N3CCCCCC3)n2)c(O)c1	i	i	i	i	74	i
CCOc1ccc2nc(NC(=O)CC3Oc4ccccc4NC3=O)sc2c1 (configuration not stated)	nt	nt	i	nt	nt	nt
COc1ccc(S(N)(=O)=O)cc1C(=O)N1CCCC1	i	i	i	i	i	i
COc1ccc(N(C(=O)c2ccc(Cl)cc2)C2=CC3CCC(C2)N3C)cc1 (configuration not stated)	79	i	i	i	i	i
CCN(CC)S(=O)(=O)c1cccc(NC(=O)/C=C/c2cccc([N+](=O)[O-])c2)c1	99	i	i	nt	i	i
OCC1(CCc2ccccc2)CCN(Cc2cc(F)ccc2-n2cccn2)CC1	i	i	i	i	i	i
Cc1ccc2c(Cl)cc(Cl)c(OCC(=O)OCC(=O)Nc3ccc(C#N)cc3)c2n1	i	i	i	nt	i	i
CC(C)(C)c1ccc(CN2C3=NCCCN3c3ccccc32)cc1	100.5	i	i	nt	i	i
O=C(NNC1CC(=O)N(c2ccc(Br)cc2)C1=O)c1ccccn1 (configuration not stated)	i	i	i	i	i	i
S=C(NCCc1ccccc1)Nc1ccccc1Cl	68	i	i	i	i	i
SMILES	L major viab	Diaph inh CS	Cl transport mod	ROMK mod	WT yeast gro inh	Diaph act CS
Cc1cccc(C(=O)Nc2nccs2)c1[N+](=O)[O-]	i	i	i	i	i	i
CC1(c2ccccc2)NC(=O)N(CC#N)C1=O (configuration not stated)	i	i	i	i	i	i
COc1ccccc1NC(=O)c1oc2ccccc2c1NC(=O)c1cc(OC)c(OC)c(OC)c1	i	nt	i	nt	nt	nt
COc1cc2c(cc1NC(=O)c1cc(-c3ccccn3)nc3ccccc13)oc1ccccc12	i	i	i	nt	i	i
COc1ccc(S(=O)(=O)N2CCOCC2)cc1NC(=O)c1cccc2c(=O)c(C)c(-c3ccccc3)oc12	i	i	i	nt	i	i
CN1CCN(C(=S)c2ccc([N+](=O)[O-])cc2)CC1	66	i	i	nt	i	i
Cc1ccc(N(C(=O)c2ccco2)C2C=CS(=O)(=O)C2)cc1 (configuration not stated)	i	i	i	i	i	i
O=C(c1ccc(COc2ccccc2Cl)o1)N1CCN(c2ccccc2)CC1	i	i	i	nt	i	i
COC(=O)[C@]12C(=O)C(C)=C(O)[C@@]1(C)C(C)=CC1[C@@]34CC[C@@H](OC(C)=O)C(C)(C)C3C(C[C@]12C)OC4=O (some centres not stated)	nt	nt	i	nt	nt	nt
Oc1ccc(CN2CCN(Cc3ccccc3)CC2)c2cccnc12	100.2	nt	i	i	i	nt
CCCCc1c(C)c(C#N)c2[nH]c3ccccc3n2c1=O	65	i	i	i	i	i
O=C(N/N=C/c1c(Cl)cccc1Cl)c1n[nH]c2c1CCCC2	i	i	i	nt	75	i
Cc1ccc2cc(CCl)c(Cl)nc2c1	nt	nt	i	nt	nt	nt
CCOC(=O)CN1N=C(/C=C/c2ccc(OC)cc2)CCC1=O	i	i	i	nt	i	i
Cc1ccc(CN(Cc2cc3cc4c(cc3[nH]c2=O)OCCO4)Cc2nnnn2Cc2ccco2)cc1	i	58	nt	i	i	i
CCN1CCN(Cc2ccc(OCc3ccccc3)c(OC)c2)CC1	65	i	i	nt	i	i
CCOC(=O)C(C)N1N=C(/C=C/c2ccc(OC)cc2)CCC1=O (configuration not stated)	i	i	nt	nt	i	i
COc1cc(OC)c2nc(C)c3c(c2c1)N(c1ccc(O)cc1)CC3	98.8	i	nt	nt	i	i
Cc1ccc(NC2=C/C(=N\S(=O)(=O)c3cccs3)c3ccccc3C2=O)c(C)c1	100.5	i	i	i	95.9	i
CCNCCNc1ccc(Cl)cc1[N+](=O)[O-]	60	nt	i	nt	nt	nt
CC(=Nc1ccc(C)cc1C)c1sc2ccccc2c1O	i	i	i	i	79	i
Cc1ccc(CN2CCN(Cc3cn[nH]c3C3CCCCC3)CC2CCO)cc1 (configuration not stated)	i	i	i	i	i	i
COc1ccc(-c2noc(CSc3nc(N)c(-c4ccccc4)c(=O)[nH]3)n2)cc1	i	i	nt	nt	i	i
COc1cc(C2C(C#N)=C(N)N(Nc3ccccc3)C3=C2C(=O)CC(C)(C)C3)ccc1OCc1ccccc1 (configuration not stated)	100	i	i	nt	i	i
S=C1NC[C@H](Cc2cccc3ccccc23)N1CC1CCCCC1	nt	nt	i	nt	nt	nt
CCS(=O)(=O)c1nn2c(N)c(/C=C3/C=CC(=O)C(OC)=C3)c(=O)nc2s1	i	i	i	i	i	i
Cc1cccc(C)c1NC(=O)CN1C(=O)S/C(=C\c2cccn2-c2cccc(C(=O)O)c2)C1=O	i	i	nt	nt	i	i
NC(=S)NNC(=O)Nc1ccc(Cl)c(Cl)c1	i	i	i	i	i	i
O=C(CSc1nnc(-c2cccs2)o1)N1CCc2ccccc21	i	i	i	nt	i	i
O=C(/C=C/c1cccs1)Nc1nc(-c2ccccc2)cs1	i	i	nt	nt	i	i
